Assay results from ChEMBL document CHEMBL1149232, “An aminomethylpyrimidine DPP-IV inhibitor with improved properties” (Bioorg Med Chem Lett, 2004).

Tests used:
[1] = Octanol water partition coefficient was determined at pH 7.4; type: physicochemical
[2] = molecular target: Cytochrome P450 3A4 (Homo sapiens, UniProt P08684); test: Inhibition of human liver microsome Cytochrome P3A4; type: microsomes
Summary of the method: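 CYP3A4 inhibition was measured by a published fluorometric method using BFC as the substrate.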

Cytochrome P450 3A4, sequence (P08684 whole entry): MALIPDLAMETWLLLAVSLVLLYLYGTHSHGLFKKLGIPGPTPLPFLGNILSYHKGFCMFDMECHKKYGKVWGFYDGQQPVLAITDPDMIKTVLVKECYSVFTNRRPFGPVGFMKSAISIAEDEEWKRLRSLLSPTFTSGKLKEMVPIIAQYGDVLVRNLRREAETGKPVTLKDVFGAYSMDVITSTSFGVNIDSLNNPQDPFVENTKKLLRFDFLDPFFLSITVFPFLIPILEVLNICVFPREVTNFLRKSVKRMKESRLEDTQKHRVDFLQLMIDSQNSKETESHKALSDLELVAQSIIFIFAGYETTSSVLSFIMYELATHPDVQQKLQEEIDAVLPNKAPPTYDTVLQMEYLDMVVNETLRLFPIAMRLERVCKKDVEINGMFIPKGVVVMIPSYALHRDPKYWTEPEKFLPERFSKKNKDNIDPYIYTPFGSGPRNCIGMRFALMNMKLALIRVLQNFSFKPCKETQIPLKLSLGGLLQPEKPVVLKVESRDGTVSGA

## COc1nc(N)c(CN)c(-c2ccc(Cl)cc2Cl)n1
[1]
  logD: 1.6

## NCc1c(N)nc(N)nc1-c1ccc(Cl)cc1Cl
[1]
  logD: 0.4

## Cc1nc(N)c(CN)c(-c2ccc(Cl)cc2Cl)n1
[1]
  logD: 1.4

## NCc1c(N)nc(-c2ccccc2)nc1-c1ccc(Cl)cc1Cl
[1]
  logD: 3
[2]
  IC50: 5.4 µM
